In ChEMBL document CHEMBL1130142, “(S)-spiro[(1,3-diazacyclopent-1-ene)-5,2'-(7'-methyl-1',2',3',4'- tetrahydronaphthalene)]: resolution, stereospecific synthesis, and preliminary pharmacological characterization as a partial alpha-adrenergic agonist” (J Med Chem, 1997):

Columns and labels:
[1] = species: Canis familiaris; assay: Effective Concentration compound in isolated canine femoral artery; assay type: functional; settings: Canis lupus familiaris
How it was run: (§1)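 Isolated canine blood vessels (saphenous vein without endothelium; femoral artery) exposed to increasing agonist concentrations; contractile responses measured.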

[2] = species: Canis familiaris; assay: Maximum contractile response expressed as percentage (mean) of the maximal contraction to KCl (100 mM) in the isolated saphenous vein
[3] = species: Canis familiaris; assay: Effective concentration of compound in isolated canine saphenous vein; assay type: functional; settings: Canis lupus familiaris; how it was run: as §1
[4] = species: Rattus norvegicus; assay: The maximal pressure response caused by the compound in pithed rat; assay type: functional
[5] = species: Canis familiaris; assay: Maximum contractile response expressed as percentage (mean) of the maximal contraction to KCl (100 mM) in the isolated femoral artery
[6] = test system: Rattus norvegicus; assay: Concentration which increases the arterial blood pressure by 20 mmHg in the pithed rat in vivo by intravenous administration; assay type: functional, Artery
[7] = C20 ratio was determined in the presence or absence of 0.1 mg of prazosin for the compound which are indicative of the contribution of alpha-1 adnergic mechanisms to the pressor response; assay type: functional
How it was run: (§2)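 Pithed rats received test compound as cumulative iv doses, and mean arterial pressure was recorded. C20 is the iv dose (µg/kg) that raises arterial pressure by 20 mmHg (mean ± SEM, n = 5). The same cumulative doses were repeated 10 min after iv prazosin 100 µg/kg or iv yohimbine 1 mg/kg. The ratio is C20 without antagonist over C20 with antagonist.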

[8] = C20 ratio was determined in the presence or absence of 1 mg of yohimbine for the compound which are indicative of the contribution of alpha-2 adnergic mechanisms to the pressor response; assay type: functional; how it was run: as §2
[9] = species: Canis familiaris; assay: Maximum contractile response expressed as percentage (mean) of the maximal contraction to KCl (100 mM) in the isolated saphenous vein; remark: listed apart in the source
[10] = species: Canis familiaris; assay: Maximum contractile response expressed as percentage (mean) of the maximal contraction to KCl (100 mM) in the isolated femoral artery; remark: listed apart in the source

| EC50 [1] [µM] | EC50 [3] [µM] | Compound | Emax [2] | Max [4] [mmHg] | Emax [5] | C20 [6] [µg/kg] | Ratio [7] | Ratio [8] | Emax [9] | Emax [10] |
| --- | --- | --- | --- | --- | --- | --- | --- | --- | --- | --- |
| > 3 | 2.8 | Cc1ccc2c(c1)C[C@]1(CC2)CN=CN1 | 39.4 | 109 | 8.4 | 44.8 | – | – | – | – |
| > 3 | 0.22 | Cc1ccc2c(c1)C[C@@]1(CC2)CN=CN1 | – | 106 | – | 5.8 | – | – | 78.3 | 15.8 |
| > 3 | 0.36 | Cc1ccc2c(c1)CC1(CC2)CN=CN1 (stereo unspecified) | 68.5 | 112 | 7.7 | 6.7 | – | – | – | – |

| Compound | EC50 [1] [µM] | EC50 [3] [µM] | Emax [2] | Max [4] [mmHg] | Emax [5] | C20 [6] [µg/kg] | Ratio [7] | Ratio [8] | Emax [9] | Emax [10] |
| --- | --- | --- | --- | --- | --- | --- | --- | --- | --- | --- |
| FC(F)(F)c1ccc(Cl)c(NC2=NCCN2)c1 | 10.9 | 2.02 | 54.4 | 129 | 19.7 | 8.6 | 16 | 1.8 | – | – |
